Data from ChEMBL document CHEMBL2086233, “D-proline-based peptidomimetic inhibitors of anthrax lethal factor” (Eur J Med Chem, 2012).

biological target: T1, Lethal factor (Bacillus anthracis) (UniProt P15917); assay: Inhibition of Bacillus anthracis lethal factor using protease substrate-2 assessed as release of p-nitroaniline at 10 uM measured for 10 mins by spectrophotometric assay
T1 sequence (whole entry): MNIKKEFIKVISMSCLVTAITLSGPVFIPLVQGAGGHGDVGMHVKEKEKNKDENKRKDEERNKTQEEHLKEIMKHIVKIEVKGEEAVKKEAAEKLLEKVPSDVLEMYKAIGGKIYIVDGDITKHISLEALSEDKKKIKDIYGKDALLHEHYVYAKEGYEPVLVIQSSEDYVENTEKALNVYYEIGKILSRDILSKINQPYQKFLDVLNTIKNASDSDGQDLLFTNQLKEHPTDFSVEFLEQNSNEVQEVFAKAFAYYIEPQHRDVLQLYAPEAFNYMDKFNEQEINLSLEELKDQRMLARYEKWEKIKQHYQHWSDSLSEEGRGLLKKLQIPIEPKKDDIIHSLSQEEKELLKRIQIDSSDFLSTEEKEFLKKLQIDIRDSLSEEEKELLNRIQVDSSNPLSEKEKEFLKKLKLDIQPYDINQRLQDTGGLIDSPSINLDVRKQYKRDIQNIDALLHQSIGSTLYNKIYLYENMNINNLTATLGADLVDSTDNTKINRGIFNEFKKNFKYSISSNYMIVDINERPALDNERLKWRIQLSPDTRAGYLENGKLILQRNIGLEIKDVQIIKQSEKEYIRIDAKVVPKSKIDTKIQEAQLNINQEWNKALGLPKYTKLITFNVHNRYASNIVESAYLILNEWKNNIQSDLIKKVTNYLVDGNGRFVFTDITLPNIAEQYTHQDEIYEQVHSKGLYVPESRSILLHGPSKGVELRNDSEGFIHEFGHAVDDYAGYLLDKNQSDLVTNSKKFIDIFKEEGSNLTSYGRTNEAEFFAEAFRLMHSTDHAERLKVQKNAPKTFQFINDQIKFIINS
How it was run: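 Single fixed inhibitor concentration. A405 (p-nitroaniline release) followed 10 min after LF addition. % inhibition from initial velocity versus no-inhibitor control. Mean of three experiments.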

| SMILES | inhibition |
| --- | --- |
| O=C(NO)[C@H]1C[C@@H](OCc2ccccc2)CN1S(=O)(=O)c1ccc(Cl)c(Cl)c1 | 50% |
| O=C(NO)[C@H]1C[C@H](OCc2ccccc2)CN1S(=O)(=O)c1ccc(Cl)c(Cl)c1 | 16% |
| COc1ccc(C(=O)N[C@@H]2C[C@H](C(=O)NO)N(S(=O)(=O)c3ccc(Cl)c(Cl)c3)C2)c(OC)c1 | 65% |
| O=C(/C=C/c1ccco1)N[C@H]1C[C@H](C(=O)NO)N(S(=O)(=O)c2ccc(Cl)c(Cl)c2)C1 | 22% |
| O=C(NO)[C@H]1C[C@@H](n2cc(-c3ccccc3)nn2)CN1S(=O)(=O)c1ccc(Cl)c(Cl)c1 | 8% |
| O=C(N[C@H]1C[C@H](C(=O)NO)N(S(=O)(=O)c2ccc(Cl)c(Cl)c2)C1)c1cccs1 | 46% |
| COc1ccc(C(=O)N[C@H]2C[C@H](C(=O)NO)N(S(=O)(=O)c3ccc(Cl)c(Cl)c3)C2)c(OC)c1 | 11% |
| O=C(N[C@@H]1C[C@H](C(=O)NO)N(S(=O)(=O)c2ccc(Cl)c(Cl)c2)C1)c1cccs1 | 27% |

biological target: T2, Lethal factor (Bacillus anthracis, UniProt P15917); assay: Inhibition of Bacillus anthracis lethal factor using protease substrate-2 assessed as release of p-nitroaniline measured for 10 mins by spectrophotometric assay
T2 sequence (P15917 whole entry): T1 sequence (whole entry)
How it was run: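 10 nM LF with lethal factor protease substrate II (pNA-tagged peptide) in 250 mM Na2HPO4, 150 mM NaCl, pH 7.4, 25 °C. A405 followed 10 min after enzyme addition. Inhibitor at five concentrations starting at 500 nM. IC50 by non-linear regression of the dose-response data. Experiments repeated twice.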

| SMILES | IC50 |
| --- | --- |
| O=C(NO)[C@H]1C[C@@H](OCc2ccccc2)CN1S(=O)(=O)c1ccc(Cl)c(Cl)c1 | 9500 nM |
| CCCCCCO[C@H]1CCN(S(=O)(=O)c2ccc(Cl)cc2)[C@H]1C(=O)NO | > 10000 nM |
| COc1ccc(C(=O)N[C@@H]2C[C@H](C(=O)NO)N(S(=O)(=O)c3ccc(Cl)c(Cl)c3)C2)c(OC)c1 | 2100 nM |
| O=C(NO)[C@H]1[C@@H](OCc2ccccc2)CCN1S(=O)(=O)c1ccc(Cl)cc1 | 1700 nM |
| O=C(NO)[C@H]1[C@@H](OCc2ccccc2)CCN1S(=O)(=O)c1ccc(Cl)c(Cl)c1 | 1400 nM |
